Measured values published in ChEMBL document CHEMBL4028863, “Exploring Heme and Hemoglobin Binding Regions of Plasmodium Heme Detoxification Protein for New Antimalarial Discovery” (J Med Chem, 2017).
Activity calls are given as the source filed them. The rule behind the calls is not given here.

Key:
[1] = test system: Plasmodium falciparum; assay: Antiparasitic activity against late ring stage Plasmodium falciparum 3D7 infected in RBC at 50 to 100 uM after 60 hrs by ethidium bromide staining based flow cytometric analysis; format: functional
Method in brief: (§1)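 P. falciparum 3D7 cultures synchronized with 5% sorbitol; assay set at late ring stage, 2% hematocrit, 1% parasitemia. Compounds added at 50 and 100 μM (screen) or 5−100 μM (dose series). Parasitemia read by flow cytometry after 60 h (methods: 48 h into next cycle): ethidium bromide 10 μg/mL, 20 min, 37 °C; FL2-positive fraction of 100000 cells, uninfected RBCs as control. Triplicates.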

[2] = test system: Plasmodium falciparum; assay: Growth inhibition of late ring stage Plasmodium falciparum 3D7 infected in RBC after 60 hrs by e thidium bromidestaining based flow cytometric analysis; format: functional; method in brief: as §1
[3] = Stability of the compound under freezing condition; format: physicochemical
[4] = test system: Heme; assay: Binding affinity to heme (unknown origin) at 20 uM by SORET assay
Method in brief: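 Soret titration: 20 μM peptide in 100 mM sodium acetate pH 5.2; heme added in 3 μM increments. Spectrum recorded after each addition; change in absorbance at 400 nm plotted against heme concentration. Alanine-substituted peptide served as control.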

[5] = test system: Heme; assay: Binding affinity to heme (unknown origin) assessed as reduction in heme to hemozoin conversion by Plasmodium falciparum HDP
Method in brief: (§2)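 Heme-to-hemozoin conversion: heme (10 mM DMSO stock) at 300 μM with 0.5 μM recombinant PfHDP in 500 mM sodium acetate pH 5.2, 4 h at 37 °C. Stopped with SDS. Pellet washed in 2.5% SDS and in 50 mM bicarbonate pH 9.1 to strip free heme. Hemozoin dissolved in 0.1N NaOH/2.5% SDS, read at 405 nm. Triplicates.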

[6] = test system: Heme; assay: Binding affinity to heme (unknown origin) assessed as reduction in heme to hemozoin conversion by Plasmodium falciparum HDP at 100 uM relative to control; design: scale not given: the % may be the effect or the level left; method in brief: as §2
[7] = Inhibition of wild type Plasmodium falciparum HDP binding to hemoglobin at 0.5 to 100 uM preincubated for 30 min followed by HDP addition measured after 1 hr by ELISA
Method in brief: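 ELISA competition: 400 ng hemoglobin preincubated with varying peptide concentrations for 30 min at 37 °C, then added to wells coated overnight at 4 °C with 200 ng recombinant PfHDP and blocked with 3% BSA. Detection with anti-Hb (1:500), then HRP anti-rabbit (1:5000) for 1 h, OPD substrate, absorbance 490 nm. Control peptide included.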

[8] = test system: Plasmodium falciparum; assay: Antiplasmodial activity against late trophozoite stage of Plasmodium falciparum 3D7 infected in RBC assessed as gross deformaties in food vacuole at 50 to 100 uM after 12 hrs by giemsa staining based microscopic analysis; format: functional
Method in brief: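 Sorbitol-synchronized 3D7 late-ring cultures at 2% hematocrit and 1% parasitemia were given peptide at 50−100 μM. After 12 h, at the late trophozoite stage, Giemsa-stained smears were examined by microscopy for food vacuole morphology.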

[9] = target: T1, Heme ligase (Plasmodium falciparum (isolate 3D7), UniProt Q8IL04); assay: Binding affinity to Plasmodium falciparum 3D7 HDP assessed as equilibrium dissociation constant by SPR assay
T1 sequence (Q8IL04 whole entry): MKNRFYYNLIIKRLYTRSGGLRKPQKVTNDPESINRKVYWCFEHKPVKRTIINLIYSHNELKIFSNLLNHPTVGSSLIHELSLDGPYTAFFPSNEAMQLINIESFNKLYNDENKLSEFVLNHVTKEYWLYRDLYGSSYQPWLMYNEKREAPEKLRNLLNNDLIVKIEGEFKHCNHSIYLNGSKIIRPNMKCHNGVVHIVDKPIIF
Method in brief: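 Recombinant Pf HDP immobilised (>9500 RU) on a CM5 chip from 10 mM sodium acetate pH 4.0, then ethanolamine-blocked. Ligand was diluted from a 10 mM DMSO stock to 200 μM (2% DMSO), and a concentration series was made in PBS pH 7.4 running buffer with 2% DMSO and 0.05% P20. Eight-point DMSO solvent correction, glycine pH 2.5 regeneration, 25 °C, kinetic fit.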

[10] = target: T2, Heme ligase (Plasmodium falciparum (isolate 3D7)) (UniProt Q8IL04)
T2 sequence (whole entry): T1 sequence (Q8IL04 whole entry)

[11] = target: T2, Heme ligase (Plasmodium falciparum (isolate 3D7)); conditions: Plasmodium falciparum 3D7; 50 uM

Compound | Activity [1] | growth inhibition (GI) [2] | Stability [3] | further results
O=C(CCn1c(=O)oc2ccccc21)Nc1cc(C(F)(F)F)cc(C(F)(F)F)c1 | Active |  |  | 
Cc1cc(=O)oc2cc(NS(=O)(=O)c3cccc4nonc34)ccc12 | Active |  |  | 
Cc1ccc(Oc2ncccc2NC(=O)c2ccc3c(c2)OCCCO3)c2c1CCC2 | Active | Dose-dependent effect | Unstable | 
H-MKCHNGVVHIVD-OH |  |  |  | Activity [4]: Active; Activity [5]: Dose-dependent effect; Activity [6]: > 75%
O=C(NNC(=O)C1c2ccccc2Oc2ccccc21)c1cccc(C(F)(F)F)c1 | Active | Dose-dependent effect | Unstable | 
H-LRNLLNNDLIVKIEGEFKH-OH |  |  |  | inhibition [7]: Active; Activity [8]: Active
N#Cc1cc(Cc2ccc3c(ccc4ccccc43)c2C#N)cc2c1ccc1ccccc12 | Active |  |  | 
H-GEFKAAAASIYLNG-OH |  |  |  | Activity [4]: Active
Cc1ccc(-n2nnnc2SCc2nc(-c3cccc([N+](=O)[O-])c3)no2)c(C)c1 | Active | Dose-dependent effect | Unstable | 
O=[N+]([O-])c1ccc(N/N=C2/C(=C/c3cccc4ccccc34)CCc3ccccc32)c([N+](=O)[O-])c1 | Active | Dose-dependent effect | Unstable | 
FC(F)(F)c1cccc(N2CCN(C3=Cc4ccccc4CC3)CC2)c1 | Active | Dose-dependent effect | Stable | IC50 ([2]; 3D7, 60 h): 59.6 µM; Kd [9]: 2.96 µM; Ka [10]: 3.37 ×10⁵ /M; inhibition [11]: 31%
O=C(c1cccs1)c1nn(-c2ccccc2)c2nc(=O)cc(-c3ccccc3)n12 | Active | Dose-dependent effect | Unstable | 
H-LHRKNFLELGNENIDKL-OH |  |  |  | inhibition [7]: inactive
C(=C1/c2ccccc2-c2c1ccc1ccccc21)/c1cc2c3c(cccc3c1)-c1ccccc1-2 | Active |  |  | 
O=c1oc2ccccc2c2c1C(c1cccc([N+](=O)[O-])c1)c1c(c3ccccc3oc1=O)O2 | Active |  |  | 
H-GEFKHCNHSIYLNG-OH |  |  |  | Activity [4]: Active; Activity [5]: Dose-dependent effect; Activity [6]: > 75%
NS(=O)(=O)c1cccc(-c2ccc(C3Nc4ccccc4-c4nc5ccccc5n43)o2)c1 (centres undefined) | Active |  |  | 
COc1ccc(Oc2ccc(C(F)(F)F)cc2NS(=O)(=O)c2cccc3nonc23)cc1 | Active |  |  | 
